# Active and inactive are the calls of the source. No cut-off for these calls is given here.
# Experiments:
# LS174T [1] = assay: Antiproliferative activity against human LS174T cells assessed as inhibition of cell proliferation at 100 nM after 4 days by Vi-Cell cell viability analyzer based method relative to control; assay type: functional; conditions: 96 h
# How it was run: (§1)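 Cells (colon LS174T, HT-29, Caco2; lung epithelial BEAS-2B; fibroblast HEL 299) were kept in RPMI or DMEM with 5% or 10% FBS plus 1% penicillin/streptomycin. 3 × 10^4 cells per well were exposed to DMSO or compound. After 4 days, cell number and viability were counted on a Vi-Cell analyzer. Results are given as percent inhibition of proliferation at the stated concentration.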
# [2] = Cytotoxicity against human BEAS2B cells assessed as inhibition of cell proliferation at 10 uM after 4 days by Vi-Cell cell viability analyzer based method relative to control; design: species or system BEAS-2B; how it was run: as §1
# LS174T [3] = assay: Antiproliferative activity against human LS174T cells assessed as inhibition of cell proliferation at 30 nM after 4 days by Vi-Cell cell viability analyzer based method relative to control; assay type: functional; conditions: 96 h; how it was run: as §1
# LS174T [4] = assay: Antiproliferative activity against human LS174T cells assessed as inhibition of cell proliferation after 4 days by Vi-Cell cell viability analyzer based method; assay type: functional; conditions: 96 h
# How it was run: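 LS174T cells in RPMI or DMEM with 5% or 10% FBS plus 1% penicillin/streptomycin were seeded at 3 × 10^4 cells per well. They were treated with DMSO or a range of compound concentrations, and cell number and viability were counted on a Vi-Cell analyzer after 4 days. IC50 was fitted from the dose-response curve.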
# LS174T [5] = assay: Antiproliferative activity against human LS174T cells assessed as inhibition of cell proliferation at 1 uM after 4 days by Vi-Cell cell viability analyzer based method relative to control; assay type: functional; conditions: 96 h; how it was run: as §1
# HT-29 [6] = assay: Antiproliferative activity against human HT-29 cells assessed as inhibition of cell proliferation at 1 uM after 4 days by Vi-Cell cell viability analyzer based method relative to control; assay type: functional; conditions: HT-29, 96 h; how it was run: as §1
# LS174T [7] = assay: Antiproliferative activity against human LS174T cells assessed as inhibition of cell proliferation at 10 uM after 4 days by Vi-Cell cell viability analyzer based method relative to control; assay type: functional; conditions: 96 h; how it was run: as §1
# [8] = Cytotoxicity against human HEL299 cells assessed as inhibition of cell proliferation at 10 uM after 4 days by Vi-Cell cell viability analyzer based method relative to control; design: species or system HEL 299; how it was run: as §1
# [9] = Cytotoxicity against human HEL299 cells assessed as inhibition of cell proliferation at 1 uM after 4 days by Vi-Cell cell viability analyzer based method relative to control; design: species or system HEL 299; how it was run: as §1
# [10] = Cytotoxicity against human BEAS2B cells assessed as inhibition of cell proliferation at 1 uM after 4 days by Vi-Cell cell viability analyzer based method relative to control; design: species or system BEAS-2B; how it was run: as §1
# [11] = molecular target: G1/S-specific cyclin-D1 (Homo sapiens) (UniProt P24385); assay: Inhibition of cyclin D1 in human LS174T cells assessed as induction of p21 waf1/cip1 expression at 300 nM by Western blot analysis; assay type: cell-based
# How it was run: (§2)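 LS174T cells were treated at 300 nM. Lysates were western blotted with antibodies to cyclin D1 and p21Wif1/Cip1, using β-tubulin as the loading control.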
# Caco-2 [12] = assay: Antiproliferative activity against human Caco2 cells assessed as inhibition of cell proliferation at 1 uM after 4 days by Vi-Cell cell viability analyzer based method relative to control; assay type: functional; conditions: Caco-2, 96 h; how it was run: as §1
# [13] = molecular target: G1/S-specific cyclin-D1 (Homo sapiens) (UniProt P24385); assay: Inhibition of cyclin D1 in human LS174T cells assessed as reduction in protein level at 300 nM by Western blot analysis; assay type: cell-based; how it was run: as §2
# [14] = molecular target: S-adenosylmethionine synthase isoform type-2 (Homo sapiens) (UniProt P31153); assay: Binding affinity to GST-tagged MAT2A (unknown origin) expressed in Escherichia coli BL21 by Western blot based pull down assay
# How it was run: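 Recombinant MAT2A was incubated with or without the biotinylated probe, and the complex was captured on streptavidin beads. Bound protein was eluted with 2.5 mM D-(+)-biotin, run on 10% SDS-PAGE, and detected by western blot with an anti-MAT2A antibody.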
# HT-29 [15] = assay: cells; conditions: Homo sapiens, HT-29, 96 h, read-out: INH
# Caco-2 [16] = assay: cells; conditions: Homo sapiens, Caco-2, 96 h, read-out: INH
# Chain of G1/S-specific cyclin-D1 (Homo sapiens) (P24385 whole entry, canonical isoform): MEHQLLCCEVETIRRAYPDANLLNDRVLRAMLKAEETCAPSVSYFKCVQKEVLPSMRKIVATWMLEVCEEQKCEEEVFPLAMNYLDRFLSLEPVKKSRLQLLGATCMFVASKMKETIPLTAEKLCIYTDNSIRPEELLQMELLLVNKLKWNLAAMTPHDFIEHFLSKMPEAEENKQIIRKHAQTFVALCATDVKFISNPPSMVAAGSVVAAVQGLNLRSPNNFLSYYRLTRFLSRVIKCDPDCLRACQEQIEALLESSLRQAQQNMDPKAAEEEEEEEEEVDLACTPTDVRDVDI
# Chain of S-adenosylmethionine synthase isoform type-2 (Homo sapiens) (P31153 whole entry, looked up, canonical isoform): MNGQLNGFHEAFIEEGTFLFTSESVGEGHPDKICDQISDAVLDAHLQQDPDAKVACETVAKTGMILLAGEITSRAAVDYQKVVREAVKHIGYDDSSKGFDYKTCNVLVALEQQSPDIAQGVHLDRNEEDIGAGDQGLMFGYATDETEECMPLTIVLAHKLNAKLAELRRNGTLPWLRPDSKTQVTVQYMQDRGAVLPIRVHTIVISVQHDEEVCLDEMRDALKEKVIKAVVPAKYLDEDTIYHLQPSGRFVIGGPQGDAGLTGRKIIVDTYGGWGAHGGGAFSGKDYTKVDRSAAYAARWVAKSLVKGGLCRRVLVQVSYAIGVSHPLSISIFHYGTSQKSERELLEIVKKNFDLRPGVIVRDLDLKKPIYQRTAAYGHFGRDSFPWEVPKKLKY
Compound,inhibition at 0.1 µM (LS174T [1]),inhibition at 1 µM (LS174T [5]),inhibition at 10 µM (LS174T [7]),further results
CN(C)c1ncc(C#Cc2c(F)cccc2F)c2ccccc12,81.7%,99.5%,97.6%,"inhibition at 96 h, 10 µM [2]: 16.2%; inhibition at 0.03 µM (LS174T [3]): 86%; IC50 (LS174T [4]): 11.8 nM; inhibition at 1 µM (HT-29 [6]): 35.9%; inhibition at 96 h, 10 µM [8]: 11.7%; inhibition at 96 h, 1 µM [9]: 13.9%; inhibition at 96 h, 1 µM [10]: 1.5%; inhibition [11]: Active; inhibition at 1 µM (Caco-2 [12]): 54.5%; inhibition [13]: Active"
Fc1cccc(F)c1C#Cc1cncc2ccccc12,–,16.5%,87.9%,–
CN(C)c1ccc(C#Cc2c(F)cccc2F)cn1,0%,77.9%,83.6%,–
Fc1cccc(F)c1C#Cc1nccc2ccccc12,–,35.4%,96.7%,–
CN(CC(=O)NCCOCCOCCNC(=O)CCCC[C@@H]1SC[C@@H]2NC(=O)N[C@@H]21)c1ccc(C#Cc2c(F)cccc2F)c2ccccc12,–,–,–,Activity [14]: Active
Fc1cccc(F)c1C#Cc1ccc2nc(Cl)ccc2c1,–,21.2%,63.3%,–
Fc1cccc(F)c1C#Cc1ccc2cncnc2c1,–,33.8%,96.3%,–
Nc1ncc(C#Cc2c(F)cccc2F)c2ccccc12,35.5%,86.2%,93.1%,–
Fc1cccc(F)c1C#Cc1ccc2[nH]ccc2c1,–,52.9%,91.5%,–
Fc1cccc(F)c1C#Cc1ccc(-n2cccc2)cc1,11%,77.5%,96.7%,–
Fc1cccc(F)c1C#Cc1cccc2cnccc12,–,64.2%,93.6%,–
Fc1cccc(F)c1C#Cc1ccc(N2CCOCC2)cc1,–,13%,32.1%,–
Fc1cccc(F)c1C#Cc1ccnc2ccccc12,–,15.4%,59%,–
Fc1cccc(F)c1C#Cc1ccc2[nH]ncc2c1,–,17.6%,82.9%,–
Fc1cccc(F)c1C#Cc1cnc2ccccc2c1Cl,0%,51.5%,80.4%,–
Fc1cccc(F)c1C#Cc1cccc2ncccc12,–,43.1%,94.7%,–
Fc1cccc(F)c1C#Cc1cccc2cccnc12,–,47.6%,92.7%,–
Nc1ccnc2ccc(C#Cc3c(F)cccc3F)cc12,0%,66.2%,93.9%,–
CN(C)c1cnc(C#Cc2c(F)cccc2F)cn1,–,22.9%,91.6%,–
Fc1cccc(F)c1C#Cc1cccc2[nH]ncc12,–,19.8%,96.2%,–
CN1CCN(c2ncc(C#Cc3c(F)cccc3F)c3ccccc23)CC1,–,23.2%,100%,–
O=c1[nH]cc(F)c(=O)[nH]1 [FLUOROURACIL],–,6.5%,82.3%,"inhibition at 10 µM (HT-29 [15]): 82.9%; inhibition at 96 h, 10 µM [2]: 57.5%; inhibition at 10 µM (Caco-2 [16]): 60.2%; inhibition at 1 µM (HT-29 [6]): 11.6%; inhibition at 96 h, 10 µM [8]: 64.6%; inhibition at 96 h, 1 µM [9]: 12.1%; inhibition at 96 h, 1 µM [10]: 4.5%; inhibition at 1 µM (Caco-2 [12]): 37.7%"
Fc1cccc(F)c1C#Cc1cnc(Cl)c2ccccc12,0.8%,48.1%,94%,–
Cc1ccc(C)n1-c1ccc(C#Cc2c(F)cccc2F)cc1,–,20.9%,78.8%,–
Nc1ccc2ncc(C#Cc3c(F)cccc3F)cc2c1,–,–,9.2%,–
CN(C)c1ccc(C#Cc2c(F)cccc2F)nc1,15.1%,68.9%,85.2%,–

Compound,inhibition at 0.1 µM (LS174T [1]),inhibition at 1 µM (LS174T [5]),inhibition at 10 µM (LS174T [7]),further results
Fc1cccc(F)c1C#Cc1ccc2nccc(Cl)c2c1,–,43.8%,89.7%,–
Nc1ccnc2cc(C#Cc3c(F)cccc3F)ccc12,–,23.6%,97.7%,–
Cn1ncc2ccc(C#Cc3c(F)cccc3F)cc21,0%,85.9%,98.1%,–
CN(C)c1ccc(C#Cc2c(F)cccc2F)cc1,–,–,–,IC50 (LS174T [4]): 25.1 nM; inhibition [11]: Active; inhibition [13]: Active
Fc1cccc(F)c1C#Cc1ccc2c(Cl)ccnc2c1,–,23.1%,70.8%,–
Fc1cccc(F)c1C#Cc1ccc2ncccc2c1,–,11%,80.1%,–
Cn1ccc2cc(C#Cc3c(F)cccc3F)ccc21,3%,77.7%,95.2%,–
O=C1CCCCN1c1ccc(C#Cc2c(F)cccc2F)cc1,–,6.4%,68.1%,–
Fc1cccc(F)c1C#Cc1ccc2cn[nH]c2c1,–,81.5%,97%,–
Fc1cccc(F)c1C#Cc1cc2ccccc2nc1Cl,–,28.4%,85.1%,–
Fc1cccc(F)c1C#Cc1ccc2cccnc2c1,2.9%,90.7%,99.4%,–
Fc1cccc(F)c1C#Cc1ccc2cnccc2c1,–,11.6%,82.4%,–
Fc1cccc(F)c1C#Cc1cnc2c(F)cccc2c1,8.8%,63.6%,89.1%,–
Fc1cccc(F)c1C#Cc1cnc2[nH]ccc2c1,–,17.3%,77.9%,–
Fc1ccc2ccnc(C#Cc3c(F)cccc3F)c2c1,0%,71.1%,96.2%,–
Fc1cccc(F)c1C#Cc1ccnc2cc(Cl)ccc12,–,36%,74.3%,–
Fc1ccc2cc(C#Cc3c(F)cccc3F)cnc2c1,14.8%,69.4%,95.1%,–
Cn1ncc2cc(C#Cc3c(F)cccc3F)ccc21,0%,58.4%,94.6%,–
CN1CCN(c2ccc(C#Cc3c(F)cccc3F)cc2)CC1,–,19.9%,99.6%,–
Fc1cccc(F)c1C#Cc1ccc2ccccc2n1,6.1%,67.3%,93.8%,–
CN(C)c1ncc(C#Cc2c(F)cccc2F)c2ncccc12,59.5%,87.9%,85.2%,–
Fc1cccc(F)c1C#Cc1cnc2ccccc2c1,0%,41.7%,90.4%,–
CNc1ncc(C#Cc2c(F)cccc2F)c2ccccc12,99.5%,99.8%,98.9%,"inhibition at 96 h, 10 µM [2]: 19.2%; inhibition at 0.03 µM (LS174T [3]): 94.5%; IC50 (LS174T [4]): 4.2 nM; inhibition at 1 µM (HT-29 [6]): 76.8%; inhibition at 96 h, 10 µM [8]: 9.5%; inhibition at 96 h, 1 µM [9]: 6.3%; inhibition at 96 h, 1 µM [10]: 5.8%; inhibition [11]: Active; inhibition at 1 µM (Caco-2 [12]): 58.3%; inhibition [13]: Active"
Fc1cccc(F)c1C#Cc1ccc(-n2cccc2)nc1,0%,80.5%,95.3%,–
CN(C)c1ccc2cc(C#Cc3c(F)cccc3F)ccc2n1,–,2%,38.7%,–

# Source: ChEMBL document CHEMBL4261567, “Phenylethynyl-substituted Heterocycles Inhibit Cyclin D1 and Induce the Expression of Cyclin-dependent Kinase Inhibitor p21Wif1/Cip1 in Colorectal Cancer Cells” (Medchemcomm, 2018)
